Assay outcomes as filed in PubChem.
MEKK2 mut-MEK5: MEK5 binding signal on mutant MEKK2 PB1, primary screen, biochemical, multiplex bead flow cytometry, Alexa488-MEK5; Alexa488-MEK5 binding to MEKK2 mutant; percent response, % at 10 µM; hit rate 0.35% among 290,000; in the data active means percent response above about 24%, passing the limit was not always enough
MEKK3 PB1 HTS: modulators of MEKK3-MEK5 PB1 binding, primary screen, biochemical, wildtype MEKK3, multiplex bead flow cytometry, Alexa488-MEK5; Mitogen-activated protein kinase kinase kinase 3 (Homo sapiens), Q99759; bead-based flow cytometry, Alexa488-MEK5 binding to MEKK3; actives lie on both sides; 0 = blocked by unlabeled MEK5, 100 = vehicle; binding response (% of control), % at 10 µM; hit rate 1.4% among 290,000; AID 1529, 2009;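 active means binding response more than 3 SD above or below the average of its plate-row segment, actives on both sides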;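 further: Alexa488 bead fluorescence after subtracting the streptavidin-only scavenger bead signal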
Target sequence (Q99759 whole entry, looked up): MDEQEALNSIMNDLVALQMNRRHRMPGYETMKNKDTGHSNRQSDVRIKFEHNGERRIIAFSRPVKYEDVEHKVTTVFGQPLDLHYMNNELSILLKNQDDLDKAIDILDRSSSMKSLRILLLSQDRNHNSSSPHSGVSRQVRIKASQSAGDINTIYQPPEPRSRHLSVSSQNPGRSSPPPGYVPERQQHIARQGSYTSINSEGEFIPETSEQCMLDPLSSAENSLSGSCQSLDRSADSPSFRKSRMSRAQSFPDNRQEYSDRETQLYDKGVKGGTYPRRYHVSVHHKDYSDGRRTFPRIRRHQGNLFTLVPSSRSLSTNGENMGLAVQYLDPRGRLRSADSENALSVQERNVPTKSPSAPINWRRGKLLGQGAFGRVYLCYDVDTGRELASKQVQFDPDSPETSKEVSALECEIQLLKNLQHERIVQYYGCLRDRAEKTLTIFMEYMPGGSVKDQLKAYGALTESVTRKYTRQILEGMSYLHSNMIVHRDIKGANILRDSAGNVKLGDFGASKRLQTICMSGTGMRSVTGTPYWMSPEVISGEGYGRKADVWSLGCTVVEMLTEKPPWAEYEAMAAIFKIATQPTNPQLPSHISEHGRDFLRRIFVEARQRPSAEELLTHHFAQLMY
STK33 kinase inh: inhibitors of purified STK33 kinase, primary screen, biochemical, ADP-Glo luminescence, homogeneous, cell-free; AID 2661, 2010; hit rate 0.073% among 320,000; Serine/threonine-protein kinase 33 (Homo sapiens), Q9BYT3; MBP phosphorylation; inhibition, % at 10 µM;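 active means inhibition at or above 25%, using the most active replicate where run in duplicate; inactive means inhibition below 25%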
MEKK2wt PB1 HTS: modulators of MEK5 binding to wildtype MEKK2, primary screen, biochemical, multiplex bead flow cytometry, Alexa488-MEK5; hit rate 1.1% among 290,000; Mitogen-activated protein kinase kinase kinase 2 (Homo sapiens), Q9Y2U5; binding response (% of control), % at 10 µM; Alexa488-MEK5 binding to MEKK2 WT; actives lie on both sides; in the data active means binding response below about 67% or above about 130%
GSK3 alpha inh: blockers of GSK3A enzyme activity – biochemical, luminescence, cell-free homogeneous, HTS, primary screen; Glycogen synthase kinase-3 alpha (Homo sapiens), P49840; GSK-3 alpha kinase, ADP-Glo luminescence, 60 min; inhibition, % at 10 µM; hit rate 0.1% among 320,000;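 active means more than half of replicates show inhibition above 20%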;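 further: GST-tagged GSK-3 alpha with peptide substrate and 25 µM ATP; 0% = DMSO neutral wells and 100% = GW8510 positive control wells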
GSK3B inh: human GSK3beta kinase inhibitors, primary screen, biochemical, cell-free homogeneous, HTS; Glycogen synthase kinase-3 beta (Homo sapiens), P49841; GST-GSK3beta kinase, ADP-Glo luminescence, 60 min; hits give low values; activity score (negative = inhibition), % at 10 µM; hit rate 0.038% among 300,000; AID 2097, 2009;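 active means more than half of replicate wells score below -50%, meaning over 50% inhibition versus plate controls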;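 further: 0% = median DMSO wells and -100% = median GW8510 positive control wells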
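Test system: GST-tagged human GSK3beta kinase, cell-free; evaluation: activity score scaled between in-plate DMSO and GW8510 controls; measured by: ADP-Glo luminescence; incubation: 60 min reaction, RT; benchmarks: DMSO and 20 µM GW8510; reagent: peptide substrate plus 25 µM ATP (final); medium: Tris/MgCl2 kinase buffer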
* = called active by the depositor; / = no result shown; [ ] = dose if it differs, or a comment. Shown are actives, neighbours in structure and some others; about 2.1% of the full set was active somewhere.

SMILES	MEKK2 mut-MEK5	MEKK3 PB1 HTS	STK33 kinase inh	MEKK2wt PB1 HTS	GSK3 alpha inh	GSK3B inh
COC(=O)NNC(=O)C1CCC(C(=O)NNC(=O)OC)CC1 (stereo not given)	0	87	1	97	0	-2
CCn1c(CN(C)c2ccccc2)nc2ccccc21	8	106	-1	110	0	1
COc1ccc([C@H]2/C=C\CN(C(=O)[C@H](Cc3ccccc3)NC(=O)OCC3c4ccccc4-c4ccccc43)CC(=O)N2Cc2ccc(F)cc2)cc1	-2	94	-2	91	3	-7
CCc1ncc(/C=C2\C(=O)Nc3ccccc32)[nH]1	-20	92	49*	96	9	-3
C=CC[C@@H](CC(=O)N(CCO)Cc1ccccc1)C(=O)NC[C@H](OC(=O)[C@@H](CC=C)Cc1ccc(F)cc1)c1ccccc1	/	/	0	/	-2	/
Cc1ccc(C(=O)NCCC(=O)NCc2ccco2)cc1	6	103	0	104	5	-1
N=c1c2c(ncn1CCCO)Oc1cc(O)ccc1C2c1ccccc1 (stereo not given)	4	106	0	-4.0*	1	-1
O=C(N/N=C/c1ccc(OC(=O)c2ccc(Br)cc2)cc1)c1ccncc1	-41	66*[inhibitor]	-1	61*[inhibitor]	7	2
CCOc1cccc(-c2c(C(=O)N/N=C(\C)c3cccnc3)nnn2-c2nonc2N)c1	-3	98	0	96	52*	0
Cc1ccc(S(=O)(=O)Nc2c(C)nn(C)c2C)cc1	-3	97	0	98	-1	-2
COc1ccccc1-n1nnnc1SCc1cc2c(cc1Br)OCO2	-5	92	0	93	3	4
COc1ccc(-n2c(C)c([N+](=O)[O-])c3ccc(O)c(CN4CCCCC4)c32)cc1	4	103	0	107	51*	4
COc1cc(/C=C/c2cc[n+](C)cc2)ccc1OCC(=O)Nc1ccc(Cl)c(Cl)c1	75*	111	6	237*	35	-18
COc1ccc(C)cc1NC(=O)c1cccc(C(=O)Nc2cc(C)ccc2OC)c1	2	106	0	102	-4	-3
Cc1c(NC(=O)c2cc(-c3ccccc3O)on2)c(=O)n(-c2ccccc2)n1C	13	102	0	97	-1	-1
CC1CCc2c(sc3nn[nH]c(=O)c23)C1 (stereo not given)	4	102	3	100	52*	-28
COC(=O)CNC(=O)C1CC(=O)N(CCc2ccc(F)cc2)C1 (stereo not given)	17	106	-2	110	-2	-1
CCCOc1cc(N(CC)CC)ccc1/C=C(/C#N)c1nc2ccc(C)cc2[nH]1	87*	111	1	57*	0	3
COc1ccc(CNCCC(c2ccc(F)cc2)c2ccc(OC)cc2)cc1 (stereo not given)	3	100	0	140*	0	-27
CC(=O)OCCCNc1cc(Sc2ccc(C)cc2)c2nonc2c1[N+](=O)[O-]	1	130*	-1	105	-2	-13
COc1ccc(C(=O)O/N=C(\N)c2ccccn2)cc1	8	102	37*	107	51*	-40
CC1CC(C)CN(S(=O)(=O)N2CCCC(C(=O)NCCc3ccccc3)C2)C1 (stereo not given)	3	100	1	103	1	4
C=CCn1cc(CN2CCC(C(=O)Nc3cccc(-c4cccc(Cl)c4)c3)CC2)c(C)n1	10	99	0	157*	7	-4
CCOC(=O)C1(C)NC(c2ccc(OC)cc2OC)C2C(=O)N(c3cccc(OC)c3)C(=O)C21 (stereo not given)	3	104	-1	98	-2	3
Cc1sc2ncnc(N/N=C/c3ccc(O)cc3)c2c1C	7	105	18	108	6	4
SMILES	MEKK2 mut-MEK5	MEKK3 PB1 HTS	STK33 kinase inh	MEKK2wt PB1 HTS	GSK3 alpha inh	GSK3B inh
COc1ccc(C(=O)NNC(=O)c2ccccn2)cc1	-2	106	41*	103	45	-33
CC(C)OC(=O)c1c2c(n3ccccc13)C(=O)c1ccccc1C2=O	-46	94	3	35*[inhibitor]	6	2
Cc1cccc(C(=O)N2CCc3cc(-c4csc(NC(=O)CN5CCCC5)n4)ccc32)c1	25*	105	0	121	-1	3
CCCn1c(NC(=O)c2cccc(S(=O)(=O)N3CCCC3)c2)nc2ccccc21	-1	100	44*	100	0	1
CCOc1cccc2sc(N(CCCN(C)C)C(=O)c3ccc(S(=O)(=O)N4CCCCCC4)cc3)nc12	23	103	-3	149*	8	-4
CCn1c(C)c(C)c2cc(C(=O)NCCCN3CCCC3)ccc21	14	104	0	144*	0	1
CC1=C(C(=O)OCc2ccc3c(c2)OCO3)C(c2ccccc2)NC(=O)N1 (stereo not given)	6	95	-1	94	63*	0
O=C(NC(=O)c1ccccc1O)c1ccc2c(c1)CCO2	0	107	0	104	2	-3
Cc1cc(N2CCN(c3ccccc3)CC2)n2c(n1)nc1ccccc12	8	99	1	95	56*	-1
Cc1ccc(NC(=O)c2ccc(-n3cccn3)c([N+](=O)[O-])c2)cc1	-3	99	-4	96	1	0
COc1ccc(NC(=O)CN(C)C(=O)c2sc3cc(Cl)ccc3c2Cl)cc1	/	/	-1	/	-1	-2
O=c1cc(-c2ccncc2)oc2ccccc12	4	99	8	101	58*	-41
O=C1Nc2ccc(Br)cc2C12NNc1ccccc1O2 (stereo not given)	-5	93	-1	-4.0*	3	-2
O=C1/C(=C/C=C/c2ccco2)SC(=S)N1c1ccc(O)cc1	-22	87	-1	62*[inhibitor]	9	-3
CCC(C)(C)c1ccc(OCCCC[n+]2cccc(C)c2C)c(C(C)(C)CC)c1	41	75	-2	170*	19	-11
S=C(Nc1cccc(Cl)c1)NC1CC2CCCC(C1)N2C1CCCC1 (stereo not given)	1	105	-3	125	7	-2
